Reference: ChEMBL document CHEMBL1126741 (J Med Chem, 1993)

Key:
Mus musculus [1] = assay: Maximum obtainable hypothermic effect up to 30 mg/kg dose in mice expressed as temperature decrease in degree Centigrade; type: functional
Method in brief: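 Mice (Charles River, 18–22 g) dosed sc in 0.1 mL at doses up to 30 mg/kg. Rectal temperature measured 20 min after injection. The mean maximum temperature drop at 20 min is recorded as a crude index of efficacy.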

Felis catus [2] = assay: (§1) Maximum decrease in sympathetic nerve discharge(SND) observed at 1 mg/kg dose in cat; type: functional; design: scale not given: the % may be the effect or the level left
Method in brief: (§2)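 Mongrel cats (2.5-4.0 kg) anaesthetised with chloralose 80 mg/kg iv, in a stereotaxic frame, femoral artery and vein cannulated. SND was quantified by cumulative integration of slow waves, with a 1 h equilibration and baseline taken over the last 10 min. Cumulative iv doses of 0.01, 0.03, 0.1, 0.3 and 1.0 mg/kg were given every 20 min, each read 15-20 min post-dose. ED50 is the dose reducing SND to 50% of pretreatment (95% CI). Maximum decrease at 1 mg/kg is given as % control ±SEM.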

[3] = Dose to reduce neuronal firing against 5-HT cells in rats (iv); type: functional; details: Rattus norvegicus
Method in brief: (§3)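 Male Sprague-Dawley rats (250-350 g) anaesthetised with chloral hydrate 400 mg/kg. Extracellular single-unit firing was recorded by glass microelectrode (pontamine sky blue in 2 M NaCl) from 5-HT cells in dorsal raphe or DA cells in substantia nigra pars compacta, with drug given iv. Cell sites were confirmed histologically by dye mark. ED50 is the dose inhibiting firing by 50%, in µg/kg ±SEM, with n animals.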

Mus musculus [4] = assay: Dose required to obtain hypothermic effect in mice following subcutaneous administration; type: functional; details: sc
Method in brief: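 Charles River mice (18–22 g), housed singly, given 0.1-mL sc injections at doses spaced in half-log intervals. Rectal temperature read 20 min after injection. Responders were those of four mice per dose that dropped >1.1 °C. ED50 by Spearman–Karber, with 95% confidence intervals.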

Felis catus [5] = assay: Dose required to reduce sympathetic nerve discharge in cats following intravenous administration
[6] = Dose to reduce neuronal firing against DA cells (antagonist) in rats (iv); type: functional; details: Rattus norvegicus
D(2) dopamine receptor = D(2) dopamine receptor (Homo sapiens, UniProt P14416); assay: Displacement of [3H]U-86170 from human D2-dopamine receptor expressed in CHO K1 cells; type: cell-based
Sequence of D(2) dopamine receptor (P14416 whole entry): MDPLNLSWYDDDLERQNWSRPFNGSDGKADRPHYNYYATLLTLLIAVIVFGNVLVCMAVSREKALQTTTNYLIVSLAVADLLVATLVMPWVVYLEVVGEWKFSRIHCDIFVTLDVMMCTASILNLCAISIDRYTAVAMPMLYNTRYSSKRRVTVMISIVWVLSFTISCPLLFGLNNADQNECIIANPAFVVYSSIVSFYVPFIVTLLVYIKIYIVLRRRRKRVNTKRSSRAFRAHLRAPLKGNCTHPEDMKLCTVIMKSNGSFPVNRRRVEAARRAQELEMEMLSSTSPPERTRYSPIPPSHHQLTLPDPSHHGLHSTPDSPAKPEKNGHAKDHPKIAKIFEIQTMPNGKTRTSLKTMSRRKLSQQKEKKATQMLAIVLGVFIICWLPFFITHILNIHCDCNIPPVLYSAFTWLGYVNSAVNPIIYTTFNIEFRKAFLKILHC

Felis catus [7] = assay: Maximum decrease in sympathetic nerve discharge(SND) +/-SEM observed at 1 mg/kg dose in cat; type: functional; design: scale not given: the % may be the effect or the level left
Method in brief: (§4)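 Chloralose-anesthetized mongrel cats (80 mg/kg iv), stereotaxic, femoral cannulation. SND integrated cumulatively; pretreatment value averaged over the last 10 min of a 1 h equilibration. Cumulative iv dosing from 0.01 up to 1.0 mg/kg every 20 min, read 15–20 min after each dose. Maximum SND decrease at 1 mg/kg expressed as % control (±SEM); n = 2–8 cats.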

Felis catus [8] = assay: Dose required to reduce sympathetic nerve discharge in cat following intravenous administration; type: functional; method in brief: as §2
Felis catus [9] = assay: as §1; type: functional; design: scale not given: the % may be the effect or the level left; method in brief: as §4; remark: listed apart in the source
[10] = Dose to reduce neuronal firing against DA cells in rats (iv); type: functional; details: Rattus norvegicus; method in brief: as §3
Felis catus [11] = assay: Dose required to completely shut off sympathetic nerve discharge in cat following intravenous administration; type: functional

| SMILES | Temperature (Mus musculus [1]) [°C] | Control (Felis catus [2]) [%] | ED50 [3] [mg/kg] | ED50 (Mus musculus [4]) [mg/kg] | ED50 (Felis catus [5]) [mg/kg] | ED50 [6] [mg/kg] | Ki (D(2) dopamine receptor) [nM] | Control (Felis catus [7]) [%] | ED50 (Felis catus [8]) [mg/kg] | Control (Felis catus [9]) [%] | ED50 [10] [mg/kg] | ED50 (Felis catus [11]) [mg/kg] |
| --- | --- | --- | --- | --- | --- | --- | --- | --- | --- | --- | --- | --- |
| CCCN(CCC)[C@@H]1CCc2cccc(O)c2C1 | 4 | 0 | 0.0016 | 1 | 0.01 | 0.74 | – | – | – | – | – | – |
| CCCN[C@@H]1CCc2ccc3[nH]c(C(N)=O)cc3c2C1 | 2.4 | – | – | 2.3 | – | – | 857 | – | – | – | – | – |
| CCCN(CCC)[C@@H]1CCc2ccc3[nH]c(C(N)=O)cc3c2C1 | 3.3 | – | > 0.1 | 0.6 | – | – | 215 | 0 | 0.19 | – | – | – |
| CCCN[C@H]1CCc2ccc3[nH]c(C(N)=O)cc3c2C1 | 1.8 | – | – | 17.3 | – | – | > 1670 | – | – | – | – | – |
| CCCN(CCCCN1C(=O)CC(C)(C)CC1=O)[C@@H]1CCc2ccc3[nH]c(C#N)cc3c2C1 | 6.8 | – | – | 0.13 | 0.01 | – | 44 | – | – | 0 | – | – |
| CCCN(CCCCN1C(=O)CC(C)(C)CC1=O)[C@@H]1CCc2ccc3[nH]c(C(N)=O)cc3c2C1 | 2.8 | – | – | 9.7 | 0.41 | – | 38 | – | – | 22 | – | – |
| CCCN(CCC)[C@H]1CCc2ccc3[nH]c(C#N)cc3c2C1 | 6.3 | – | – | 1.3 | 0.15 | – | 896 | – | – | 0 | – | – |
| CCCN(CCCCN1C(=O)CC(C)(C)CC1=O)[C@H]1CCc2ccc3[nH]c(C#N)cc3c2C1 | 3.9 | – | – | 3.1 | – | – | > 333 | – | – | – | – | – |
| O=C1CC2(CCCC2)CC(=O)N1CCCCN1CCN(c2ncccn2)CC1 [BUSPIRONE] | 1.9 | – | 0.0154 | 3 | – | 0.0113 | – | – | 0.08 | 43 | – | – |
| CCCN(CCCCN1C(=O)CC(C)(C)CC1=O)[C@H]1CCc2ccc3[nH]c(C(N)=O)cc3c2C1 | 2.2 | – | – | 4.1 | – | – | 914 | – | – | – | – | – |
| CCCN(CC1CC1)[C@H]1CCc2ccc3[nH]c(C(N)=O)cc3c2C1 | 3.3 | – | – | 9.7 | 0.4 | – | > 1000 | – | – | 14 | – | – |
| CCCN(CC1CC1)[C@@H]1CCc2ccc3[nH]c(C(N)=O)cc3c2C1 | 4 | – | – | 2.3 | 0.9 | – | 389 | – | – | 43 | – | – |
| CCCN(CCC)[C@H]1CCc2ccc3[nH]c(C(N)=O)cc3c2C1 | 2.2 | – | > 0.1 | 1 | – | – | > 1000 | – | 0.19 | 10 | – | – |
| CCCN(CCC)[C@@H]1CCc2ccc3[nH]c(C#N)cc3c2C1 [U-92,016-A] | 7.2 | – | 0.0034 | 0.04 | – | – | 35 | – | 0.017 | 0 | 0.084 | 0.03 |
